Laboratory results as given in ChEMBL document CHEMBL3352584, “Novel DNA gyrase inhibiting spiropyrimidinetriones with a benzisoxazole scaffold: SAR and in vivo characterization” (J Med Chem, 2014).
In brackets after ≈: the same amount, converted by molar mass.

Assays:
[1] = Solubility of the compound; assay type: physicochemical
[2] = Fraction unbound in human plasma at 10 uM after 16 hrs by LC-MS/MS analysis; assay type: ADME, cell-free
Summary of the method: (§1)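 Compound at 10 μM in human, rat or mouse plasma, equilibrium dialysis against buffer at 37 °C for 16 h. Buffer and plasma concentrations measured by LC-MS/MS, and the free fraction taken from their ratio.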

Haemophilus influenzae = experiment: Antimicrobial activity against Haemophilus influenzae by broth microdilution method; assay type: functional
Summary of the method: (§2)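 Broth microdilution following CLSI guidelines. Values under 12.5 μM are averages of three or more replicates.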

Escherichia coli [3] = experiment: Antimicrobial activity against tolC-deficient Escherichia coli by broth microdilution method; assay type: functional; summary of the method: as §2
Streptococcus pneumoniae [4] = experiment: Antimicrobial activity against Streptococcus pneumoniae by broth microdilution method; assay type: functional; summary of the method: as §2
Staphylococcus aureus [5] = experiment: Antimicrobial activity against methicillin-resistant and quinolone-resistant Staphylococcus aureus by broth microdilution method; assay type: functional; summary of the method: as §2
DNA gyrase = DNA gyrase (Escherichia coli, UniProt P0AES4+P0AES6); experiment: Inhibition of Escherichia coli DNA gyrase using fluorescence-tagged DNA by fluorescenct polarization assay; assay type: protein-complex assay
Summary of the method: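 E. coli DNA gyrase supercoiling assay. The read-out was differential binding of a fluorescence-tagged DNA to relaxed versus supercoiled DNA, giving IC50.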

Staphylococcus aureus [6] = experiment: Antimicrobial activity against methicillin-sensitive Staphylococcus aureus by broth microdilution method in presence of 50% human serum; assay type: functional
Summary of the method: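 CLSI broth microdilution against methicillin-sensitive S. aureus, run with 50% human serum added to the medium to reflect plasma protein binding. Values under 12.5 μM are averages of three or more replicates.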

Escherichia coli [7] = experiment: Antimicrobial activity against Escherichia coli by broth microdilution method; assay type: functional; summary of the method: as §2
Staphylococcus aureus [8] = experiment: Antimicrobial activity against methicillin-sensitive Staphylococcus aureus by broth microdilution method; assay type: functional; summary of the method: as §2
Streptococcus pyogenes = experiment: Antimicrobial activity against Streptococcus pyogenes by broth microdilution method; assay type: functional; summary of the method: as §2
[9] = Clearance in mouse at 3 mg/kg, iv or at 10 mg/kg, po by LC-MS/MS method; assay type: ADME, organism-based; conditions: in vivo
Summary of the method: (§3)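 Male mice (CD-1) or male Wistar Hannover rats, three per experiment, given a 15 min iv infusion at 3 mg/kg or oral dosing at 10 mg/kg. Vehicle was DMA:TEG:saline 40/40/20 for mice and meglumine/cyclodextrin for rats. Serial jugular blood was taken over 0–24 h, plasma analysed by LC-MS/MS, and a noncompartmental analysis used. Mean values are given.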

[10] = Fraction unbound in mouse plasma at 10 uM after 16 hrs by LC-MS/MS analysis; assay type: ADME, cell-free; summary of the method: as §1
[11] = Bioavailability in rat at 3 mg/kg, iv or at 10 mg/kg, po by LC-MS/MS method; assay type: ADME, organism-based; conditions: in vivo; summary of the method: as §3
[12] = Bioavailability in mouse at 3 mg/kg, iv or at 10 mg/kg, po by LC-MS/MS method; assay type: ADME, organism-based; conditions: in vivo; summary of the method: as §3
[13] = Clearance in rat at 3 mg/kg, iv or at 10 mg/kg, po by LC-MS/MS method; assay type: ADME, organism-based; conditions: in vivo; summary of the method: as §3
[14] = Fraction unbound in rat plasma at 10 uM after 16 hrs by LC-MS/MS analysis; assay type: ADME, cell-free; summary of the method: as §1
Streptococcus pneumoniae [15] = experiment: Antimicrobial activity against wild-type Streptococcus pneumoniae 548 by broth microdilution method; assay type: functional; summary of the method: as §2
Staphylococcus aureus [16] = experiment: Antimicrobial activity against Staphylococcus aureus 2792 harboring wild-type GyrA and GyrB R144A mutant by broth microdilution method; assay type: functional
Staphylococcus aureus [17] = experiment: Antimicrobial activity against wild-type Staphylococcus aureus 516 by broth microdilution method; assay type: functional; summary of the method: as §2
Streptococcus pneumoniae [18] = experiment: Antimicrobial activity against Streptococcus pneumoniae 2485 harboring GyrA S81F mutant, GyrB D160E/T329A mutant and ParC S79F mutant by broth microdilution method; assay type: functional
Staphylococcus aureus [19] = experiment: Antimicrobial activity against Staphylococcus aureus 2375 harboring GyrA S84L mutant, GyrB R144A mutant and ParC S80Y/E84G/V693M mutant and ParE N141S mutant by broth microdilution method; assay type: functional
Streptococcus pneumoniae [20] = experiment: Antimicrobial activity against Streptococcus pneumoniae 2800 harboring GyrB K143I/T172A mutant by broth microdilution method; assay type: functional

SMILES | solubility [1] [µM] | fraction unbound at 16 h, 10 µM [2] | MIC (Haemophilus influenzae) [µM] | MIC (Escherichia coli [3]) [µM] | MIC (Streptococcus pneumoniae [4]) [µM] | MIC (Staphylococcus aureus [5]) [µM] | IC50 (DNA gyrase) [nM] | MIC (Escherichia coli [7]) [µM] | MIC (Staphylococcus aureus [8]) [µM] | MIC (Streptococcus pyogenes) [µM] | further results
Cc1noc2c(Cl)c3c(cc12)CC1(C(=O)NC(=O)NC1=O)C1C(C)OC(C)CN31 (racemic) | 330 (≈ 138 µg/mL) | 0.03 | 3.1 (≈ 1.3 µg/mL) | ≤ 0.2 | 50 (≈ 20.9 µg/mL) | 12 (≈ 5.03 µg/mL) | 370 | 200 (≈ 83.8 µg/mL) | 6.2 (≈ 2.6 µg/mL) | 25 (≈ 10.5 µg/mL) | MIC (Staphylococcus aureus [6]): 50 µM
Cc1noc2c(F)c3c(cc12)CC1(C(=O)NC(=O)NC1=O)[C@@H]1[C@@H](C)O[C@@H](C)CN31 | > 1000 | 0.035 | > 200 | 50 (≈ 20.1 µg/mL) | > 200 | > 200 | > 83000 | > 200 | > 200 | – | –
C[C@@H]1CN2c3c(cc4c(N)noc4c3F)CC3(C(=O)NC(=O)NC3=O)[C@H]2[C@H](C)O1 | 330 (≈ 133 µg/mL) | 0.13 | 1.6 (≈ 0.645 µg/mL) | ≤ 0.2 | 6.2 (≈ 2.5 µg/mL) | 50 (≈ 20.2 µg/mL) | 260 | 100 (≈ 40.3 µg/mL) | 25 (≈ 10.1 µg/mL) | 3.1 (≈ 1.25 µg/mL) | –
C[C@@H]1CN2c3c(cc4c(C(F)F)noc4c3F)CC3(C(=O)NC(=O)NC3=O)[C@H]2[C@H](C)O1 | > 1000 | 0.028 | 0.62 (≈ 0.272 µg/mL) | ≤ 0.2 | 3.1 (≈ 1.36 µg/mL) | 0.39 (≈ 0.171 µg/mL) | 480 | 25 (≈ 11 µg/mL) | 0.39 (≈ 0.171 µg/mL) | 1.2 (≈ 0.526 µg/mL) | clearance [9]: 47 mL/min/kg; fraction unbound at 16 h, 10 µM [10]: 0.044; bioavailability [11]: 87%; bioavailability [12]: 95%; clearance [13]: 1 mL/min/kg; fraction unbound at 16 h, 10 µM [14]: 0.043; MIC (Staphylococcus aureus [6]): 3.1 µM
Cc1noc2c(F)c3c(cc12)CC1(C(=O)NC(=O)NC1=O)[C@H]1[C@H](C)O[C@@H](C)CN31 | 340 (≈ 137 µg/mL) | 0.051 | 200 (≈ 80.5 µg/mL) | 12 (≈ 4.83 µg/mL) | > 200 | > 200 | 26000 | > 200 | > 200 | > 200 | –
COCc1noc2c(F)c3c(cc12)CC1(C(=O)NC(=O)NC1=O)C1C(C)OC(C)CN31 (racemic) | 180 (≈ 77.8 µg/mL) | 0.096 | 12 (≈ 5.19 µg/mL) | ≤ 0.2 | 12 (≈ 5.19 µg/mL) | 6.2 (≈ 2.68 µg/mL) | 1600 | 200 (≈ 86.5 µg/mL) | 3.1 (≈ 1.34 µg/mL) | 6.2 (≈ 2.68 µg/mL) | –
CO[C@@H]1[C@@H](OC(N)=O)[C@@H](O)[C@H](Oc2ccc3c(O)c(NC(=O)c4ccc(O)c(CC=C(C)C)c4)c(=O)oc3c2C)OC1(C)C [NOVOBIOCIN] | – | – | – | – | – | – | – | – | – | – | MIC (Streptococcus pneumoniae [15]): 1 µg/mL (≈ 1.63 µM); MIC (Staphylococcus aureus [16]): 32 µg/mL (≈ 52.2 µM); MIC (Staphylococcus aureus [17]): 0.13 µg/mL (≈ 0.212 µM); MIC (Streptococcus pneumoniae [18]): 0.13 µg/mL (≈ 0.212 µM); MIC (Staphylococcus aureus [19]): 4.3 µg/mL (≈ 7.02 µM); MIC (Streptococcus pneumoniae [20]): > 16 µg/mL
O=C(O)c1cn(C2CC2)c2cc(N3CCNCC3)c(F)cc2c1=O [CIPROFLOXACIN] | – | – | < 0.1 | < 0.1 | 1.5 (≈ 0.497 µg/mL) | 96 (≈ 31.8 µg/mL) | – | 0.06 (≈ 0.0199 µg/mL) | 0.91 (≈ 0.302 µg/mL) | 1.5 (≈ 0.497 µg/mL) | –
CC1CN2c3c(cc4c(C(C)(C)C)noc4c3F)CC3(C(=O)NC(=O)NC3=O)C2C(C)O1 (racemic) | 770 (≈ 342 µg/mL) | 0.042 | 200 (≈ 88.9 µg/mL) | 3.1 (≈ 1.38 µg/mL) | 200 (≈ 88.9 µg/mL) | 18 (≈ 8 µg/mL) | 4000 | > 200 | 18 (≈ 8 µg/mL) | 50 (≈ 22.2 µg/mL) | –
